ChEMBL document CHEMBL1123861, “Antitumor agents. 89. Psychorubrin, a new cytotoxic naphthoquinone from Psychotria rubra and its structure-activity relationships” (1987)
≈ marks a conversion by molar mass, not a printed value.

Each molecule was assayed on KB (assay: Evaluated for cytotoxicity in the KB cell culture assay). Details: Homo sapiens, read-out: ED50 (the source's name).
Type: functional
Summary of the method: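 Cytotoxicity screen per NIH protocol. 10^4 tumor cells grown in MEM with 10% fetal calf serum; penicillin and streptomycin given on day 3. Drug tested at 0.1 to 20 µg/mL (N = 4). Viable cells counted by trypan blue exclusion and expressed as % of the 0.05% Tween 80-water control. ED50 estimated from a semi-log plot of concentration vs % viable cells.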

Going from `Cc1cc2c(o1)-c1ccccc1C(=O)C2=O` to `Cc1cc2c(o1)C(=O)c1ccccc1C2=O`, the EC50 falls from 0.6 µg/mL (≈ 2.83 µM) to 0.3 µg/mL (≈ 1.41 µM) (2-fold).

First: CC(O)c1cc2c(o1)C(=O)c1ccccc1C2=O (stereo not drawn)
Second: CC(=O)c1cc2c(o1)C(=O)c1ccccc1C2=O [NAPABUCASIN]
The EC50 of the first is 2-fold higher: 2 µg/mL (≈ 8.26 µM) for the first, 1 µg/mL (≈ 4.16 µM) for the second.

First: O=C1C2=C(CC(O)OC2)C(=O)c2ccccc21 (stereo not drawn)
Second: CC(=O)OC1CC2=C(CO1)C(=O)c1ccccc1C2=O (stereo not drawn)
The EC50 of the first is 1.7-fold lower: 3 µg/mL (≈ 13 µM) for the first, 5 µg/mL (≈ 18.4 µM) for the second.

`CC(=O)OC1CCC2=C(O1)C(=O)c1ccccc1C2=O` (stereo not drawn) and `COC1CCC2=C(O1)C(=O)c1ccccc1C2=O` (stereo not drawn) are within 1.5-fold of each other in EC50: 10 µg/mL (≈ 36.7 µM) for the first, 11 µg/mL (≈ 45 µM) for the second.

Compared with `O=C1C2=C(OC(Cl)CC2)C(=O)c2ccccc21` (stereo not drawn), `O=C1C2=C(OC(O)CC2)C(=O)c2ccccc21` (stereo not drawn) is 2.2-fold higher in EC50: 9.3 µg/mL (≈ 37.4 µM) for the first, 20 µg/mL (≈ 86.9 µM) for the second.

Going from `C=C/C=C1/C(=O)C(=O)c2ccccc2C1=O` to `C/C=C/C1=C(O)C(=O)c2ccccc2C1=O`, the EC50 rises from 0.4 µg/mL (≈ 1.88 µM) to 14 µg/mL (≈ 65.4 µM) (35-fold).

`C/C=C/C1=C(OC(C)=O)C(=O)c2ccccc2C1=O` and `C/C=C/C1=C(OC(=O)CC)C(=O)c2ccccc2C1=O` are within 1.5-fold of each other in EC50: 5.1 µg/mL (≈ 19.9 µM) for the first, 6.5 µg/mL (≈ 24 µM) for the second.

Compared with `O=C1C2=C(OCC=C2)C(=O)c2ccccc21`, `O=C1C2=C(OCCC2)C(=O)c2ccccc21` is 20-fold higher in EC50: 0.4 µg/mL (≈ 1.88 µM) for the first, 8 µg/mL (≈ 37.3 µM) for the second.

`C/C=C/C1=C(OC(=O)c2ccccc2)C(=O)c2ccccc2C1=O` and `CC(C)=CCC1=C(O)C(=O)c2ccccc2C1=O` [LAPACHOL] are within 1.5-fold of each other in EC50: 5.1 µg/mL (≈ 16 µM) for the first, 4.4 µg/mL (≈ 18.2 µM) for the second.
